The results in this text go back to publication PMC2494688 (Diabetes, 2008).

Experiment [1] relates to islets from wild-type mice. The experiment can be described thus: Static GDIS assay, 1-h incubation, wild-type islets. Type of experiment: cell-based, mouse. Conditions: 200 μmol/l, 16 mmol/l glucose, n = 6. In short, it runs like this: (§1)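 Islets isolated by collagenase digestion and Ficoll gradient, cultured overnight in RPMI-1640 with 11 mmol/l glucose. Preincubated 30 min in KRB (0.2% BSA) with 2 mmol/l glucose. One islet/well incubated 60 min at 2 or 16 mmol/l glucose, ± 200 μmol/l oleate or palmitate or 10 μmol/l test compound; DMSO vehicle. Insulin by ultrasensitive rat insulin ELISA. Two experiments, six replicates in total. Wild-type islets also tested across a compound concentration series at 16 mmol/l glucose (three experiments).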

Experiment [2] relates to islets from GPR40−/− mice. The experiment can be described thus: Static GDIS assay, 1-h incubation, GPR40−/− islets. Type of experiment: cell-based, mouse. The note with it: 200 μmol/l, 16 mmol/l glucose, n = 6, P > 0.05. In short, it runs like this:
as §1

The target in a further experiment is human GPR40 (Homo sapiens, UniProt O14842). Type of experiment: cell-based. Conditions: CHO cells, in words. In short, it runs like this:
(§2)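 GPR40 stably expressed in CHO cells carrying NFAT β-lactamase, seeded 1 day before. Test compound in DMSO, diluted in assay buffer, added as a 5× solution. Calcium signal read on FLIPR from 10 s before addition. EC50 taken from concentration–response curves.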

A further experiment concerns the target mouse GPR40 (Mus musculus, UniProt Q76JU9). It is filed as cell-based. Conditions: CHO cells, in words. In outline: as §2
Another experiment relates to wild-type C57BL/6 mice. As to the kind of experiment: IPGTT in wild-type lean mice. It is filed as in vivo, mouse. Conditions: 0.0025 mg/kg, positive control. In short, it runs like this: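 Lean male C57BL/6N mice fasted 5–6 h, dosed orally with compound (1–100 mg/kg) or 0.25% methylcellulose vehicle (10 ml/kg) 60 min before 2 g/kg i.p. dextrose. Tail glucose sampled to 60 min. Percent inhibition derived from the 0–60 min AUC minus the vehicle/water group AUC. Plasma compound measured by LC-MS/MS at 60 min of IPGTT (2 h post-dose).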

mouse GPR40, sequence (Q76JU9 whole entry): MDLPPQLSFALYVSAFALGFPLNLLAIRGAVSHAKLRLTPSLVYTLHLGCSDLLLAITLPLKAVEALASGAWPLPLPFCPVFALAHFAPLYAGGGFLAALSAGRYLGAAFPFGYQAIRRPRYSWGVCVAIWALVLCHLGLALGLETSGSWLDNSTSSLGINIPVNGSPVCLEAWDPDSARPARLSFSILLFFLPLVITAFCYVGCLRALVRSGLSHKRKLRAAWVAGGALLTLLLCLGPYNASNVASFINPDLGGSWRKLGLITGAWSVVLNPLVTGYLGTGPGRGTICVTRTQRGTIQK
human GPR40, sequence (O14842 whole entry): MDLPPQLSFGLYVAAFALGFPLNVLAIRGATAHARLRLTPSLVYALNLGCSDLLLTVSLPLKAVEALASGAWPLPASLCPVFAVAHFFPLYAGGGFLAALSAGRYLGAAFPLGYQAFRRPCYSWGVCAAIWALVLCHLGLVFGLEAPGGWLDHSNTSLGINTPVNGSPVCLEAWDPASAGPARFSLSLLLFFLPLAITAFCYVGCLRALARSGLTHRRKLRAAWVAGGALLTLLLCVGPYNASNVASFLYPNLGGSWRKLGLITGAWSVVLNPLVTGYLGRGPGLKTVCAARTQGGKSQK

`CCCCCCCC/C=C\CCCCCCCC(=O)O` [oleic C18:1, oleic acid]: the “Promotion of glucose-dependent insulin secretion” value was 1.9 ± 0.4 fold in experiment [1] and 1.2 ± 0.3 fold in experiment [2].

For `CCC(=O)O` [propionic C3:0], at human GPR40, the “Activation of human GPR40 receptor” value is reported as “minimal activation”. The “Activation of mouse GPR40 receptor” value on mouse GPR40 was “minimal activation”.

As to “exendin-4: glucagon-like peptide 1 mimetic, positive control”, the “Effect on glucose excursion during IPGTT” value in the experiment with wild-type C57BL/6 mice is reported as “completely prevented any glucose excursion”.

In the case of `CCCCC(=O)O` [pentanoic C5:0, pentanoic acid], the “Activation of human GPR40 receptor” value on human GPR40 was “minimal activation”. For the same compound, the “Activation of mouse GPR40 receptor” value on mouse GPR40 was “minimal activation”.

With `CCCC(=O)O` [butyric C4:0], the “Activation of human GPR40 receptor” value on human GPR40 is given as “minimal activation”. In addition, the “Activation of mouse GPR40 receptor” value on mouse GPR40 is “minimal activation”.

Regarding `CCCCCCCCCCCCCCCC(=O)O` [palmitate, palmitic acid], the “Promotion of glucose-dependent insulin secretion” value in experiment [1] is 2.4 ± 0.3 fold; in experiment [2], 1.8 ± 0.5 fold.
